Source: PubChem
Insulin prom inh: inhibitors of insulin promoter-driven GFP, primary screen, imaging, TRM-6 cells (human fetal islet line), eGFP reporter, cell count; reporter expression induced with tamoxifen; inhibition, % at 2 µM; hit rate 0.9% among 130,000; AID 1273, 2008;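 active = inhibition above the mean plus 3 SD, with well images judged a real hit on visual review, cut at about 60% in these data, passing the limit was not always enough; inconclusive = inhibition over the cutoff but images rejected on review; inactive = inhibition not above the cutoff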
Dynein cargo inh: inhibitors of GR-EGFP nuclear translocation, primary screen, dynein cargo transport inhibitor project, imaging, high-content, 3617.4 mouse cells. z-score, hits read low. test concentration mostly 20 µM; stimulated with dexamethasone, 1 µM; hits give low values. hit rate 0.47% among 220,000;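 active = plate z-score of nuclear minus cytoplasmic receptor signal below a set negative limit, without overly bright fluorescence or cell loss, cut at about -3.5 in these data, passing the limit was not always enough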;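 note: z-score of nuclear minus cytoplasmic ring GR-EGFP intensity difference per well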
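medium = tetracycline-free induction medium containing charcoal-stripped FBS | probe or stimulus = dexamethasone, 1.0 µM final | timing = 48 h induction, then 1 h compound, then 30 min agonist, 37 °C | detection = automated 10x imaging of fixed Hoechst-stained cells | read-out basis = nuclear versus cytoplasmic GR-EGFP signal, averaged per well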
Ins promoter up: insulin promoter activators in MIN6 cells, imaging, high-content screening, mouse beta cells; MIN6 insulin promoter-GFP reporter; hits give high values; z-score at 5 µM; AID 1625, 2009; hit rate 0.3% among 190,000;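 active = z-score above 3 at 5 µM with at least 500 cells counted in the well; inconclusive = wells under 500 cells, flagged as cytotoxic or low count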
Autophagy mod: autophagy modulators in MEF cells, primary screen, imaging, high-content, MEF GFP-LC3. MEF GFP-LC3 puncta imaging; test concentration mostly 10 µM. calls only at 10 µM (by protocol). hit rate 0.98% among 190,000;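 active = percentage of spot-positive cells more than 3 SD above its plate mean, without a fluorescence outlier flag or 80% toxicity; inconclusive = no clear call, values can overlap the other calls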
Dynein inh conf: dynein cargo transport inhibitors, GR-EGFP translocation, confirmation, imaging, high-content imaging, GR-EGFP cells. shares compounds with Dynein cargo inh. 3617.4 GR-EGFP nuclear translocation imaging, dexamethasone-induced. calls only at 20 µM. hit rate 69% among 1,000. AID 463116, 2010;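 active = inhibition of receptor movement into the nucleus at or above a set limit in both runs, with normal cell brightness and cell count; inconclusive = limit reached in only one run, brightness and count normal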;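 note: dexamethasone at 1 µM final in well for 30 min; nuclear minus cytoplasmic GR-EGFP mean intensity difference in channel 2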
A number is an active result; - = inactive; ? = inconclusive; . = no result shown; + = active, no number. Hits are enriched below; roughly 2% of the tested compounds scored in any of these assays.

SMILES | Insulin prom inh | Dynein cargo inh | Ins promoter up | Autophagy mod | Dynein inh conf
Cc1c(Cl)c(C(F)F)nn1CC(=O)NC1C(=O)N2C(C(=O)O)=C(CSc3nnnn3C)CSC12 (stereo not drawn) | . | - | - | - | .
O=C1ON=C(c2ccc(Cl)cc2)/C1=C/c1ccc(O)cc1 | . | -5 | - | - | +
COC(=O)c1cc(=O)n(CCc2ccc(OC)cc2)c(=Nc2ccc(F)c(Cl)c2)s1 | . | -4.4 | - | - | +
O=C(Cn1nc(-c2ccccc2)ccc1=O)NCCCN1CCOCC1 | . | - | - | . | .
Cc1cc(C(=O)CCl)c(C)n1CCc1ccc(Cl)cc1 | . | -6.3 | - | - | +
COc1ccccc1NC(=O)c1cc2cc(Br)ccc2cc1O | . | - | . | . | .
Cc1cc(C)c2c(=O)[nH]c(SCC(=O)c3ccc(F)c(C)c3)nc2n1 | . | - | - | - | .
COc1cccc(N=C2CC(C)(C)CC(=O)/C2=C(/O)c2ccccc2)c1 | . | - | . | - | .
N#C/C(C(N)=O)=C1/SC=C(c2ccccc2)N1c1ccccc1 | . | - | - | . | .
CC1=NN(c2cccc(C(=O)O)c2)C(=O)/C1=C\C=C/c1ccccc1 | - | -5.6 | - | - | +
COc1ccccc1-c1cc(C(F)(F)F)nc(S(C)(=O)=O)n1 | - | -4.6 | - | - | +
CC1CCc2cc(F)ccc2N1C(=O)CCl (stereo not drawn) | - | -5.4 | - | - | +
Cc1ccc2c(c1)C(=O)C(=O)N2CCOc1ccccc1 | . | - | - | - | .
CC(C)CN(C(=O)CN1CCc2ccccc21)c1c(N)n(CC(C)C)c(=O)[nH]c1=O | . | - | - | - | .
COc1ccc(-n2nc(C(=O)c3cccs3)cc(-c3nc4ccccc4[nH]3)c2=N)cc1 | - | - | . | + | -
COc1ccc(C2C(C#N)=C(N)Oc3c2sc2nc(C)cc(C)c32)cc1 (stereo not drawn) | - | -3.9 | . | - | -
COc1ccc(Nc2nc(N)nc(CCl)n2)cc1 | . | - | - | . | .
Cc1ccc(S(=O)(=O)c2cccc(S(=O)(=O)N3CCOCC3)c2)cc1S(=O)(=O)N1CCOCC1 | - | - | - | - | .
COc1cccc(N(C(=O)CCl)C(C(=O)NCCc2ccccc2)c2cccs2)c1 (stereo not drawn) | - | -5.5 | . | - | +
Cc1ccc(S(=O)(=O)/N=C(\CCl)N2CCOCC2)cc1 | - | -3.8 | - | - | +
Cc1cccn2c(=O)c(C=O)c(Cl)nc12 | . | -5.9 | - | . | +
CC(C)(C)NC(=O)NC(=O)CN1CCCc2ccccc21 | . | - | . | - | .
O=C(CCl)c1ccc2c(c1)CCN2C(=O)C1CC1 | . | -4.8 | - | - | +
O=C1NC(SCCCF)=N/C1=C/c1ccc(-n2cncn2)cc1 | . | - | - | . | .
CCOC(=O)N1C/C(=C\c2ccccc2)C(=O)/C(=C/c2ccccc2)C1 | . | -4.9 | - | . | +
SMILES | Insulin prom inh | Dynein cargo inh | Ins promoter up | Autophagy mod | Dynein inh conf
O=C(COc1ccc(/C=C\[N+](=O)[O-])cc1)N1CCOCC1 | . | -5 | - | - | +
O=C(OCCN1C(=O)c2cccc3c(N4CCOCC4)ccc(c23)C1=O)c1ccc(Cl)cc1Cl | . | - | . | + | +
O=C1C=C(NC2=CC3OC(c4ccccc4)OCC3OC2=O)CCC1 (stereo not drawn) | - | -4.4 | - | - | +
O=C(CCl)N(CCCNC(=O)C(F)(F)F)c1ccc([N+](=O)[O-])cc1 | . | -5 | - | . | +
Cc1c(Cl)cccc1N1CC(C(=O)Nc2nccs2)CC1=O (stereo not drawn) | . | - | - | - | .
O=C1CCCCc2sc(Br)c([N+](=O)[O-])c2N1 | . | -6.5 | ? | . | +
COc1ccccc1NC(=O)C1=C(C)Nc2ncnn2C1c1cccs1 (stereo not drawn) | - | - | - | - | .
Cc1cccc(NC(=O)C(=O)NCC2CCCO2)c1 (stereo not drawn) | . | - | - | - | .
COc1ccc(CCn2c(C)cc(C(=O)CCl)c2C)cc1OC | - | -3.7 | - | - | +
COC(=O)Nc1nc2ccc(-c3n[nH]c(=O)c4ccccc34)cc2[nH]1 | - | - | - | - | .
Cc1ccc(C(=O)Nc2ccc(N3CCOCC3)nc2N2CCOCC2)cc1 | . | - | - | . | .
Cc1ccc(S(=O)(=O)/N=C(\Sc2ccccc2)c2ccccc2)cc1 | - | -3.5 | - | - | +
CCN(CC)CCNC1=NCCn2c1cc1cc(OC)ccc12 | - | - | - | - | .
O=c1[nH]c(CS(=O)(=O)c2ccccc2)nc2ccccc12 | - | - | - | - | .
CCCCCCOC(=O)C[N+](C)(C)CCOC1CC2CCC1(C)C2(C)C (stereo not drawn) | - | - | ? | - | .
CCn1c(=O)cc(C(=O)OC)sc1=Nc1ccc(F)c(F)c1 | . | -3.9 | - | - | +
O=C(Nc1n[nH]c(C(F)(F)F)n1)C1CC1 | . | - | - | - | .
COc1ccc(/C=C(/C(=O)c2cccs2)N2C=CC=CC2=C(C#N)C#N)cc1 | . | -3.6 | - | - | ?
COc1ccc(C(C(=O)NC2CCCCC2)N(C(=O)CCl)c2cccc(Cl)c2)cc1 (stereo not drawn) | . | -3.9 | - | - | +
CNc1ccc(/C=C2\CSc3ccccc3C2=O)cc1[N+](=O)[O-] | . | -4 | - | - | -
Cc1cccc2cc(C#N)c(N3CCN(C)CC3)nc12 | - | - | - | - | .
CCCOc1ccc(C(=O)NCCC(=O)NCCCC(=O)O)cc1 | . | - | - | . | .
O=C(O)c1ccc(C=C(c2nc3ccccc3s2)c2nc3ccccc3s2)cc1 | . | -4.6 | - | - | +
CC(C)(C)OC(=O)N/N=C/c1cccn1-c1ccc([N+](=O)[O-])cc1 | . | - | - | . | .
O=C(OCCN1C(=O)c2cccc3c(N4CCOCC4)ccc(c23)C1=O)c1cccc(Cl)c1 | . | - | - | + | ?
SMILES | Insulin prom inh | Dynein cargo inh | Ins promoter up | Autophagy mod | Dynein inh conf
O=S1(=O)C=C(Sc2nc3ccccc3s2)c2ccccc21 | . | -4.1 | - | + | +
N#Cc1ccc(-c2cccnc2)nc1SCC(=O)Nc1sc2c(c1C#N)CCC2 | - | - | - | - | .
CCOC(=O)c1[nH]c(C=O)c(C(=O)OCC)c1C | - | - | - | - | .
O=c1[nH]c2ccccc2c2oc(CCl)nc12 | . | -4.1 | - | . | ?
CCN(CC)C(=O)c1cc([N+](=O)[O-])cc2c1-c1ccc([N+](=O)[O-])cc1C2=C(C#N)C#N | . | -4.9 | - | . | ?
Cc1ccc(C2C(C#N)=C(N)OC3=C2C(=O)CCC3)s1 (stereo not drawn) | . | - | - | - | .
CCOC(=O)c1ccccc1NC(=O)CN(c1ccc(OCC)cc1)S(C)(=O)=O | - | - | - | - | .
CC(=O)NC(CSC(CC(=O)c1ccco1)c1ccc(C)cc1)C(=O)O (stereo not drawn) | . | -4.3 | - | - | -
CC(c1ccccc1F)n1cc(C(=O)NCCCc2nc3ccccc3[nH]2)nn1 (stereo not drawn) | . | - | - | - | .
O=S(=O)(/N=C(\Sc1ccccc1)c1ccccc1)c1ccc(Cl)cc1 | - | - | - | - | .
O=C(Cn1c(C(F)(F)F)nc2ccccc21)N=Nc1c(O)[nH]c2ccc(Br)cc12 | - | - | . | - | .
